Experimental data published in ChEMBL document CHEMBL1133154, “Inhibition of inducible nitric oxide synthase by acetamidine derivatives of hetero-substituted lysine and homolysine” (Bioorg Med Chem Lett, 2000).

Key:
[1] = target: Nitric oxide synthase (inducible and endothelial) (Homo sapiens) (UniProt P35228+P29474); experiment: Ratio of Endothelial Nitric Oxide Synthase to Inducible nitric oxide synthase; assay type: protein assay
Nitric oxide synthase 3 [2] = target: T1, Nitric oxide synthase 3 (Homo sapiens, UniProt P29474); experiment: Inhibition of human endothelial Nitric Oxide Synthase
T1 sequence (P29474 whole entry): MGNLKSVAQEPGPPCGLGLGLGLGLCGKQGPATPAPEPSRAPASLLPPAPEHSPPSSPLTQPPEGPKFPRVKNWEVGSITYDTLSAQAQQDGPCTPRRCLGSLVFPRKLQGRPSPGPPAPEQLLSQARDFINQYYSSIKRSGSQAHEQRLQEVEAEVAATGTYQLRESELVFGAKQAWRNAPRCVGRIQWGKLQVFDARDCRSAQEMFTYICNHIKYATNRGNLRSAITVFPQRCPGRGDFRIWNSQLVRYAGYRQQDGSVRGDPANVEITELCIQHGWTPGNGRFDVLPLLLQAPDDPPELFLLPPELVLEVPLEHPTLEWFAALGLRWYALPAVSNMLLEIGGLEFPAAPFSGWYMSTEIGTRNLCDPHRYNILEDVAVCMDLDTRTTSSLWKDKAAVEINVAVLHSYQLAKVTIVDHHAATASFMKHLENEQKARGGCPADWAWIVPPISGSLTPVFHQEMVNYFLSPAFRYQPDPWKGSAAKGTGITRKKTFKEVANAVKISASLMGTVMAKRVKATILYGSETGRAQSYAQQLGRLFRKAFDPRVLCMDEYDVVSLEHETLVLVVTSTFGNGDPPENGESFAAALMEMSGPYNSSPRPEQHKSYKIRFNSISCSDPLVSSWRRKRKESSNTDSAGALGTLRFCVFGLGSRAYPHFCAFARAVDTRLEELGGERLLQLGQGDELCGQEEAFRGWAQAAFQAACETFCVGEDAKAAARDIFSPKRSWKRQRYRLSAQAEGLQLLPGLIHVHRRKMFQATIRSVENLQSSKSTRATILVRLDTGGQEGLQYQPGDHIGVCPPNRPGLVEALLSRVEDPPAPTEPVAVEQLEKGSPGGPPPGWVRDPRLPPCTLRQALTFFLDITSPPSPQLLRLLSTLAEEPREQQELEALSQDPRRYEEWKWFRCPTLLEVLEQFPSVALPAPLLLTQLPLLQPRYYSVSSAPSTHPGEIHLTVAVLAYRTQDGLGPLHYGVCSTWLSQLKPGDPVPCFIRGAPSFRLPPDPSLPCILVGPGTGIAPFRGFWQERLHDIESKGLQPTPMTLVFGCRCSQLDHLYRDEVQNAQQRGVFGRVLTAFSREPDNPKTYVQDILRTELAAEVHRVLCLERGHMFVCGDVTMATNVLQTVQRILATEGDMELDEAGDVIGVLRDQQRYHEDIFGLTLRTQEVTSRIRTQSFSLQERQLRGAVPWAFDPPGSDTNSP

Nitric oxide synthase 1 [3] = target: T2, Nitric oxide synthase 1 (Homo sapiens, UniProt P29475); experiment: Inhibition of human neuronal Nitric Oxide Synthase
[4] = target: Nitric oxide synthase, inducible (Homo sapiens, UniProt P35228); experiment: Inhibition of human inducible nitric oxide synthase
[5] = target: Nitric oxide sythases; iNOS & nNOS (Homo sapiens) (UniProt P29475+P35228); experiment: Ratio of binding to Neuronal nitric oxide synthase and Inducible nitric oxide synthase; assay type: protein assay
Nitric oxide synthase 1 [6] = target: T2, Nitric oxide synthase 1; experiment: Concentration required for inhibition of neuronal Nitric Oxide Synthase in human
Procedure, shortened: (§1)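 Recombinant human NOS enzymes (endothelial or neuronal isoform) were tested in an oxyhaemoglobin assay. Readings were taken 15–30 min after inhibitor addition so that time-dependent inhibition could develop, and IC50 values were derived from those readings.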

Nitric oxide synthase 3 [7] = target: T1, Nitric oxide synthase 3; experiment: Concentration required for inhibition of endothelial Nitric Oxide Synthase in human; procedure, shortened: as §1

Chain of Nitric oxide synthase, inducible (P35228 whole entry): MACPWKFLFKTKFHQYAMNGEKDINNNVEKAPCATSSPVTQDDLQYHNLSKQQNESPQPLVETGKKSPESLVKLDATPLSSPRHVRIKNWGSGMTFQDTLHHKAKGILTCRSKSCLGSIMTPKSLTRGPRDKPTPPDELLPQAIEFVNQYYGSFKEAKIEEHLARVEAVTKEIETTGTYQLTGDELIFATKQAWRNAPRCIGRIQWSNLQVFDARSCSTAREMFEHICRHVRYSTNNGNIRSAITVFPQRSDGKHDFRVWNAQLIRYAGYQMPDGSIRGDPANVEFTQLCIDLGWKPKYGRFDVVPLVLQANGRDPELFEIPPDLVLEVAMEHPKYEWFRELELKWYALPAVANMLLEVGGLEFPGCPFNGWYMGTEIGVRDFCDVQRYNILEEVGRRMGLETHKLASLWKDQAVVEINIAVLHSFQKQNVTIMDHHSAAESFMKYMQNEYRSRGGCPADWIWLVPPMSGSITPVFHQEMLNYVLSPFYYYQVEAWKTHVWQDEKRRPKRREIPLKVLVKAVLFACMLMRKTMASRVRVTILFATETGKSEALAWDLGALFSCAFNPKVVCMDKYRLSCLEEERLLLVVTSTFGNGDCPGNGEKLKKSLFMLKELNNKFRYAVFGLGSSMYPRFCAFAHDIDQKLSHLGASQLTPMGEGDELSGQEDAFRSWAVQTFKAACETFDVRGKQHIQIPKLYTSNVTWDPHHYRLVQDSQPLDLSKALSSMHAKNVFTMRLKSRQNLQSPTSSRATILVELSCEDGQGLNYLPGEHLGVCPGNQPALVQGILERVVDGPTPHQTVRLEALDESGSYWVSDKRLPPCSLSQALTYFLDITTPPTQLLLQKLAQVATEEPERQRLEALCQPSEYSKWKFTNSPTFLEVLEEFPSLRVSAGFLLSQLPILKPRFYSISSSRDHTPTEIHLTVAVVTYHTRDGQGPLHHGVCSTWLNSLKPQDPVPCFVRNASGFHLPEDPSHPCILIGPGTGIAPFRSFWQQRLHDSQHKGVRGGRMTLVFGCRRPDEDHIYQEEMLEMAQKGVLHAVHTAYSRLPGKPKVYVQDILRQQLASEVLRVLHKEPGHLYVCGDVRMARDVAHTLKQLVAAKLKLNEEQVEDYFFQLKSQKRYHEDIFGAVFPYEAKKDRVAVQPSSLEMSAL
T2 sequence (P29475 whole entry): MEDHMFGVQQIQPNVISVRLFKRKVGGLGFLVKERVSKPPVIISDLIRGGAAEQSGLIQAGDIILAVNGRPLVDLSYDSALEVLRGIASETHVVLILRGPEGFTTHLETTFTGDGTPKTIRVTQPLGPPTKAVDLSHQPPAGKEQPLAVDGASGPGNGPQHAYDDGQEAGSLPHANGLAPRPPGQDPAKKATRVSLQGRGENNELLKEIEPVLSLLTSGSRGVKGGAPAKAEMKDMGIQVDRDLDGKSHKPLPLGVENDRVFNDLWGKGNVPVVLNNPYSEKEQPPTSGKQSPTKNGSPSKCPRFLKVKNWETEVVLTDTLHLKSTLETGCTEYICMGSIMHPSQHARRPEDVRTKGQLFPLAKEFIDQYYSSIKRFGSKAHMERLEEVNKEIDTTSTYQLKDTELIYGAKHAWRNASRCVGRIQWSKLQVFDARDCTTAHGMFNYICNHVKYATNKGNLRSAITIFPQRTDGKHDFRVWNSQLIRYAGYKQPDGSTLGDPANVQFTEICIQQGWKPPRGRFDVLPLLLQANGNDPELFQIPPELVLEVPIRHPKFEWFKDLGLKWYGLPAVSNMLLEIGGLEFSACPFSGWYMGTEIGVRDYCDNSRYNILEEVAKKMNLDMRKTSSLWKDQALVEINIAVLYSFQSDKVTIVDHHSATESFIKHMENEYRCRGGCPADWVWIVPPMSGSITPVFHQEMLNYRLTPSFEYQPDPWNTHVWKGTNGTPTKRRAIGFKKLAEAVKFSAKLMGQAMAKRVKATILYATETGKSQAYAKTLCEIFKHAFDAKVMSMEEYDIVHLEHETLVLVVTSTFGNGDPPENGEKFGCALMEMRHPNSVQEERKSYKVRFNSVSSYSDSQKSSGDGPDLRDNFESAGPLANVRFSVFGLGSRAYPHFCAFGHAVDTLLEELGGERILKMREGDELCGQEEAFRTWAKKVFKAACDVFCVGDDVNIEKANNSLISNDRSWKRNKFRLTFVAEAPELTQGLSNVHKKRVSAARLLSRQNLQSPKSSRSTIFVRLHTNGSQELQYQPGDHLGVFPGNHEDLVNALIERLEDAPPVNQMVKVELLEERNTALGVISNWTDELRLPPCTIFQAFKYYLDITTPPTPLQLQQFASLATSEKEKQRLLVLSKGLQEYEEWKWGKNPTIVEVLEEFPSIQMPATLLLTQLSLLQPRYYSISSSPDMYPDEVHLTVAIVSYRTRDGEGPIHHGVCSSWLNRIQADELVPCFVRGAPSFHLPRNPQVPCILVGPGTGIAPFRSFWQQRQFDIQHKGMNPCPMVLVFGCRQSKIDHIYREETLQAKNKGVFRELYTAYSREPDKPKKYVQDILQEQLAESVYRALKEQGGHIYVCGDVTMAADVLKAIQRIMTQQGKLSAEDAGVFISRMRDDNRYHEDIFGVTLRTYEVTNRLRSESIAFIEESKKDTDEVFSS
Chain of Nitric oxide sythases; iNOS & nNOS (Homo sapiens) (P29475 whole entry, looked up): as the sequence (P29475 whole entry) above
Chain of Nitric oxide sythases; iNOS & nNOS (Homo sapiens) (P35228 whole entry, looked up): as the sequence (P35228 whole entry) above

Structure (SMILES) | Ratio [1] | IC50 (Nitric oxide synthase 3 [2]) [µM] | IC50 (Nitric oxide synthase 1 [3]) [µM] | IC50 [4] [µM] | Ratio [5] | IC50 (Nitric oxide synthase 1 [6]) [µM] | IC50 (Nitric oxide synthase 3 [7]) [µM]
CC(=N)NCCOC[C@H](N)C(=O)O | 11 | 13 | 11.6 | 1.2 | 10 | – | –
CC(=N)NCCSC[C@H](N)C(=O)O | > 18 | > 100 | 53 | 5.4 | 10 | – | –
CC(=N)NCCS(=O)(=O)C[C@@H](N)C(=O)O | > 125 | > 1000 | 630 | 8 | 78 | – | –
CC(=N)NCCSCC[C@H](N)C(=O)O [GW-274150] | 333 | 466 | 145 | 1.4 | 104 | – | –
CC(=N)NCC[S+]([O-])CCC(N)C(=O)O (stereo not given) | – | > 100 | > 100 | > 100 | – | – | –
CC(=N)NCCCCCC(N)C(=O)O (stereo not given) | > 5 | > 100 | > 100 | 20 | > 5 | – | –
CC(=N)NCCS(=O)(=O)CCC(N)C(=O)O (stereo not given) | – | > 100 | – | > 100 | – | > 100 | –
CC(=N)NCCSC[C@@H](N)C(=O)O | 57 | – | 13.2 | 0.7 | 19 | – | 40
CC(=N)NCCCS(=O)(=O)C[C@H](N)C(=O)O | – | > 100 | > 100 | > 100 | – | – | –
CC(=N)NCCCOC[C@H](N)C(=O)O | – | > 100 | > 100 | > 100 | – | – | –
CC(=N)NCCCC[C@@H](N)C(=O)O | 49 | 78 | 37 | 1.6 | 23 | – | –
CC(=N)NCCOCCC(N)C(=O)O (stereo not given) | 51 | 72 | 6 | 1.4 | 5 | – | –
CC(=N)NCCCSC[C@H](N)C(=O)O | – | > 100 | > 100 | 62 | – | – | –
CC(=N)NCCSCC[C@@H](N)C(=O)O | > 17 | > 100 | > 100 | 5.9 | > 17 | – | –
CC(=N)NCC[S+]([O-])C[C@@H](N)C(=O)O (stereo not given in full) | 19 | 155 | 68 | 8 | 9 | – | –
